These results are taken from ChEMBL document CHEMBL1124776, “Studies on hindered phenols and analogues. 2. 1,3-Benzoxathioles having SRS-A inhibiting activity” (J Med Chem, 1990).

In brackets after ≈: the same amount, converted by molar mass.

One experiment is filed under the species Cavia porcellus. In words: Evaluated for inhibition of the formation and release of SRS-A in isolated guinea pig ileum. In kind it is functional. The method in brief: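 Guinea pig (Hartley, male) lung slices from sensitized animals were preincubated with compound for 15 min, then challenged with albumin antigen. SRS-A formed and released was bioassayed by superfusion over isolated guinea pig ileum. IC50 (μM) came from a least-squares regression of percent inhibition against dose, with 95% confidence limits by Fieller's equation.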

Another experiment is filed under the species Rattus norvegicus. The experiment can be described thus: LPO-lowering activity was estimated by the IC50 value of compound in rat liver microsomal lipid peroxidation. Format: functional. The method, boiled down: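 Rat liver microsomes were reacted with compound plus cysteine (500 μM) and ferrous sulfate (5 μM), following the ferrous sulfate/cysteine method. Lipid peroxide was measured by the thiobarbituric acid method. IC50 (μg/mL) is the concentration giving 50% inhibition of lipid peroxide formation.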

For experiment [1], the system named is superoxide radical (cell-free, no organism). In words: The concentration of compound required to inhibit generation of superoxide by 50 percent electrochemically.
The mark [2] stands for this setting: Rattus norvegicus, Liver, read-out: IC50.

What is called IC50 is the concentration at which inhibition is half-maximal. Take `CCCC1Oc2c(C)c(C)c(O)c(C)c2S1` (stereo unspecified): the IC50 in the experiment listed under Cavia porcellus is 3.8 µM; in the experiment listed under Rattus norvegicus (setting [2]), below 0.1 mg/L. This compound also returned a Q1/2 in experiment [1] of 1.4 mM.

Turning to `Cc1c(C)c2c(c(C)c1O)SC(CCCO)O2` (stereo unspecified), the half-maximal inhibitory concentration (IC50) in the experiment filed under Cavia porcellus is 1.5 µM; in the experiment filed under Rattus norvegicus (setting [2]), 0.1 mg/L (≈ 0.393 µM). Moreover, the Q1/2 in experiment [1] amounted to 2.2 mM.

Regarding `Cc1c(C)c2c(c(C)c1O)SC(C)O2` (stereo unspecified), the IC50 in the experiment filed under Cavia porcellus is 2.1 µM; in the experiment listed under Rattus norvegicus (setting [2]), below 0.1 mg/L. In experiment [1], this compound displayed a Q1/2 of 1.6 mM.

`CCCCCCCC1Oc2c(C)c(C)c(O)c(C)c2S1` (stereo unspecified): the 50% inhibitory concentration (IC50) in the experiment filed under Cavia porcellus was above 33.9 µM; in the experiment listed under Rattus norvegicus (setting [2]), below 0.1 mg/L. Besides, in experiment [1], the Q1/2 stood at 1.4 mM.

Regarding `Cc1c(C)c2c(c(C)c1O)SC(CCC(=O)O)O2` (stereo unspecified), the figures for the IC50 in the experiment listed under Cavia porcellus and in the experiment filed under Rattus norvegicus (setting [2]) were above 37.2 µM and above 1 mg/L, respectively. Moreover, the Q1/2 in experiment [1] is 1.8 mM.

As for VITAMIN E [listing 1 of 2 here], the IC50 in the experiment listed under Rattus norvegicus is above 1 mg/L.

Take `CCCCC1Oc2c(C)c(C)c(O)c(C)c2S1` (stereo unspecified): the figures for the 50% inhibitory concentration (IC50) in the experiment listed under Cavia porcellus and in the experiment listed under Rattus norvegicus (setting [2]) were 11.9 µM and below 0.1 mg/L, respectively. The Q1/2 in experiment [1] amounted to 1.6 mM.

Take `Oc1ccc2c(c1)SCO2`: the IC50 in the experiment filed under Cavia porcellus was above 64.8 µM; in the experiment listed under Rattus norvegicus (setting [2]) it was above 1 mg/L. Besides, the Q1/2 in experiment [1] amounted to 6.2 mM.

With `CCC1Oc2c(C)c(C)c(O)c(C)c2S1` (stereo unspecified), the IC50 in the experiment listed under Cavia porcellus was 4.5 µM; in the experiment filed under Rattus norvegicus (setting [2]), below 0.1 mg/L. In experiment [1], this compound gave a Q1/2 of 1.3 mM.

For the compound `CCCCCCC1Oc2c(C)c(C)c(O)c(C)c2S1` (stereo unspecified), the values for the concentration for half-maximal inhibition (IC50) in the experiment listed under Cavia porcellus and in the experiment listed under Rattus norvegicus (setting [2]) were above 35.6 µM and 0.1 mg/L (≈ 0.357 µM), respectively. Besides, the Q1/2 in experiment [1] worked out at 1.6 mM.

Turning to `CC1Oc2cc(C(C)(C)C)c(O)cc2S1` (stereo unspecified), the 50% inhibitory concentration (IC50) is 11.2 µM in the experiment filed under Cavia porcellus and 0.1 mg/L (≈ 0.446 µM) in the experiment filed under Rattus norvegicus (setting [2]).

`NC1=NN(c2cccc(C(F)(F)F)c2)CC1` [BW-755C] yielded a 50% inhibitory concentration (IC50) in the experiment listed under Cavia porcellus of 136 µM.

Regarding `CCCCCCCCCCCCCCCCCCCC1Oc2c(C)c(C)c(O)c(C)c2S1` (stereo unspecified), the 50% inhibitory concentration (IC50) in the experiment listed under Rattus norvegicus (setting [2]) was above 1 mg/L. The compound further yielded a Q1/2 in experiment [1] of 1.8 mM.

`Cc1c(C)c2c(c(C)c1O)CCC(C)(CO)O2` (stereo unspecified): the 50% inhibitory concentration (IC50) in the experiment listed under Rattus norvegicus (setting [2]) is 0.3 mg/L (≈ 1.27 µM). In experiment [1], this compound displayed a Q1/2 of 2 mM.

`Cc1cc(C(C)(C)C)c(O)c(C(C)(C)C)c1` [BUTYLATED HYDROXYTOLUENE] registered a Q1/2 in experiment [1] of 0.45 mM.

With `Cc1c(C)c2c(c(C)c1O)CCC(C)(C(=O)O)O2` (stereo unspecified) [TROLOX], in the experiment filed under Rattus norvegicus (setting [2]), the concentration for half-maximal inhibition (IC50) was above 1 mg/L. For the same compound, in experiment [1], the Q1/2 is on record as 1.9 mM.

For the compound `Cc1c(C)c2c(c(C)c1O)SCO2`, the concentration for half-maximal inhibition (IC50) was 2.4 µM in the experiment filed under Cavia porcellus and below 0.1 mg/L in the experiment listed under Rattus norvegicus (setting [2]). Besides, in experiment [1], the Q1/2 was found to be 1.3 mM.

Take `Cc1c(C)c2c(c(C)c1O)SC(c1ccccc1)O2` (stereo unspecified): the IC50 in the experiment listed under Cavia porcellus was 6.6 µM; in the experiment listed under Rattus norvegicus (setting [2]) it was below 0.1 mg/L. In experiment [1], this compound registered a Q1/2 of 2.4 mM.

With VITAMIN E [listing 2 of 2 here], the Q1/2 in experiment [1] turned out to be 4.4 mM.

For `CC(C)(C)c1cc(/C=C2\CCOC2=O)cc(C(C)(C)C)c1O`, in the experiment listed under Cavia porcellus, the concentration for half-maximal inhibition (IC50) turned out to be 147 µM.

In the case of `Cc1c(C)c2c(c(C)c1O)CCC(C)(C)O2` [APC-100], the IC50 in the experiment filed under Rattus norvegicus (setting [2]) is below 0.1 mg/L. Moreover, the Q1/2 in experiment [1] turned out to be 2.4 mM.

Take `Cc1c(C)c2c(c(C)c1O)SC(CCC(N)=O)O2` (stereo unspecified): the IC50 in the experiment listed under Cavia porcellus is 3.1 µM; in the experiment filed under Rattus norvegicus (setting [2]), 0.3 mg/L (≈ 1.12 µM). The same compound displayed a Q1/2 in experiment [1] of 2.3 mM.
